Assay results gathered from unrelated publications.
Target: Serine/threonine-protein kinase PAK 1 (PAK1, Homo sapiens, UniProt Q13153)

COc1cc2ncnc(Nc3ccc(Oc4ccccc4)c(C)c3C)c2cc1OC — inhibition (enzyme activity; inhibitor; 1 µM): 5%
Cc1ccc(C(=O)Nc2ccc(CN3CCN(C)CC3)c(C(F)(F)F)c2)cc1C#Cc1cnc2cccnn12 — remaining activity (enzyme activity; inhibitor; 23.5 nM): 100%
CS(=O)(=O)NCC[C@H](NC(=O)c1cncc2c1cnn2-c1ccc(F)cc1)c1ccnc(S(C)(=O)=O)c1 — remaining binding (cell-free assay; competition with immobilised ligand; 1 µM): 88%
COc1cc2ncnc(Nc3ccc(F)c(Cl)c3)c2cc1OCCCN1CCOCC1 — remaining signal (cell-free assay; 0.5 µM): 104%
O=C(CSc1nc2nccnc2c(=O)n1CCc1ccccc1)Nc1nccs1 — inhibition (enzyme activity; inhibitor; 10 µM): 19%
CCc1ccccc1C(=O)Nc1n[nH]c2c(C)c(F)c(C3C(C#N)=C(C)N(C)C(C)=C3C#N)cc12 — remaining binding (cell-free assay; competition with immobilised ligand; 1 µM): 82%
O=C(Nc1cnn(-c2csc(C(=O)NC3COC3)c2)c1)Nc1c(F)cccc1Cl — remaining activity (enzyme activity; inhibitor; 5 µM): 81.2%
Cc1ccc(C(=O)NCc2ccsc2)cc1C#Cc1cn(C(C)C)c2ncnc(N)c12 — activity vs control (enzyme activity; inhibitor; 1 µM): 82%
CS(=O)(=O)N1CCCC(NC(=O)[C@H](CCC2CCCCC2)NC(=O)c2ccc(CNC(=O)c3cnc4ccccn34)cc2)C1 (some centres unmarked) — remaining binding (cell-free assay; competition with immobilised ligand; 0.1 µM): 82%
Cc1ccc(NC(=O)c2ccc(C)c(C(F)(F)F)c2)cc1C#Cc1nn(C2CCC(O)CC2)c2ncnc(N)c12 (centres unmarked) — remaining signal (cell-free assay; 10 µM): 87%
Nc1ncnc2occ(-c3ccc(NC(=O)Nc4cc(C(F)(F)F)ccc4F)cc3)c12 — remaining signal (cell-free assay; inhibitor; 20 µM): 41%
CN(C)C1CCN(CC#Cc2nn(C3CCCC3)c3nc(NCc4ccccc4)ncc23)C1 (centres unmarked) — inhibition (enzyme activity; inhibitor; FRET; 10 µM): 1%
O=C1CCc2cc(Nc3cc(OC4CCOCC4)c([N+](=O)[O-])cc3Cl)ccc2N1 — remaining binding (cell-free assay; competition with immobilised ligand; 1 µM): 88%
O=C(Nc1cnn(-c2csc(C(=O)NC3COC3)c2)c1)Nc1ccccc1Cl — remaining activity (enzyme activity; inhibitor; 5 µM): 106%
C=CC(=O)Nc1cc(Nc2nccc(Nc3cc(Cl)c(F)cc3C(C)(C)O)n2)c(OC)cc1N1CC[C@@H](N(C)C)C1 — inhibition (enzyme activity; inhibitor; 1 µM): -9%
O=C1NC(=O)c2cc(Nc3ccc(F)cc3)c(Nc3ccc(F)cc3)cc21 — remaining signal (cell-free assay; 0.5 µM): 95.5%
COc1ccc2c(c1)O[C@H](c1ccc(OC)c(OC)c1)C[C@@H]2NC(=O)C1(c2ccc3c(c2)OC(F)(F)O3)CC1 — remaining binding (cell-free assay; competition with immobilised ligand; 1 µM): 100%
Cc1ccc(Nc2nccc(N(C)c3ccc4c(C)n(C)nc4c3)n2)cc1S(N)(=O)=O — remaining signal (cell-free assay; inhibitor; 0.5 µM): 89.1%
Cc1c(NC(=O)c2cc(C(N)=O)nc3cc(F)ccc23)c(C(F)(F)F)nn1Cc1ccc(C(C)(C)C)cc1 — remaining binding (cell-free assay; competition with immobilised ligand; 1 µM): 98%
CC(C)(C)c1nc(-c2cccc(NS(=O)(=O)c3c(F)cccc3F)c2F)c(-c2ccnc(N)n2)s1 — remaining activity (enzyme activity; inhibitor; radiometric; 1 µM): 91%
